In ChEMBL document CHEMBL1641469, “New Hedgehog/GLI signaling inhibitors from Excoecaria agallocha” (Bioorg Med Chem Lett, 2011):
The source made the active and inactive calls. The rule behind the calls is not given here.

Assays:
[1] = Inhibition of human HH/Gli1-mediated transcriptional activity in tetracycline-treated human HaCaT cells treated after 12 hrs of tetracycline addition by luciferase reporter gene assay; format: cell-based
Method in brief: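 HaCaT cells carrying a GLI1-driven luciferase construct, seeded at 2 × 10⁵ cells per well; compounds added 12 h after tetracycline induction; luciferase activity and cell viability read at the same time point.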

DU-145 = assay: Cytotoxicity against human DU145 cells after 24 hrs by FMCA method; format: functional, cell-based; details: DU-145, 24 h
Method in brief: (§1)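 Cells (PANC1, DU145, C3H10T1/2) exposed to compounds in 0.05% DMSO; viability measured, n = 3; IC50 values derived from concentration–response.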

[2] = Cytotoxicity against mouse C3H10T1/2 cells after 24 hrs by FMCA method; format: functional, cell-based; details: C3H 10T1/2, 24 h; method in brief: as §1
PANC-1 [3] = assay: Cytotoxicity against human PANC1 cells after 24 hrs by FMCA method; format: functional, cell-based; details: PANC-1, 24 h; method in brief: as §1
PANC-1 [4] = assay: Inhibition of human HH/Gli1-mediated induction of nuclear Gli1 level in human PANC1 cells at 1.6 uM by Western blot analysis; format: cell-based
Method in brief: (§2)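 PANC1 cells treated, then full, cytosolic and nuclear fractions prepared; GLI1, PTCH and BCL2 protein levels assessed by Western blotting.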

PANC-1 [5] = assay: Inhibition of human HH/Gli1-mediated PTCH mRNA expression in human PANC1 cells transfected with Smo siRNA at 0.7 to 1.4 uM by RT-PCR analysis; format: cell-based
Method in brief: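 PANC1 cells transfected with Smo siRNA (non-targeting siRNA at same concentration as control), Smo depletion confirmed by Western blot; treated cells then assayed for Ptch mRNA by real-time quantitative RT-PCR.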

PANC-1 [6] = assay: Inhibition of human HH/Gli1-mediated expression of BCL-2 in human PANC1 cells by Western blot analysis; format: cell-based; method in brief: as §2
PANC-1 [7] = assay: Inhibition of human HH/Gli1-mediated expression of PTCH in human PANC1 cells by Western blot analysis; format: cell-based; method in brief: as §2
PANC-1 [8] = assay: Inhibition of human HH/Gli1-mediated PTCH mRNA expression in human PANC1 cells at 0.7 to 1.4 uM by RT-PCR analysis; format: cell-based
Method in brief: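 PANC1 cells treated in 0.05% DMSO; Ptch mRNA quantified by RT-PCR with GAPDH as internal control; n = 3.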

[9] = Homo sapiens, HaCaT, 12 h, read-out: IC50

In the case of `C[C@@H]1O[C@@H](Oc2c(-c3ccc(O)c(O)c3)oc3cc(O)cc(O)c3c2=O)[C@H](O)[C@H](O)[C@H]1O` [QUERCITRIN], the IC50 ([1]; hacat) is reported as “Not Active”.

In the case of `COc1ccc(-c2oc3cc(O)cc(O)c3c(=O)c2O[C@@H]2O[C@@H](C)[C@H](O)[C@@H](O)[C@H]2O)cc1`, the IC50 ([1]; hacat) is reported as “Not Active”.

In the case of `CC(=O)O[C@H]1[C@H](Oc2c(-c3ccc(O)cc3)oc3cc(O)cc(O)c3c2=O)O[C@@H](C)[C@H](O)[C@H]1O`, the IC50 ([1]; hacat) is reported as “Not Active”.

With `C[C@@H]1O[C@@H](Oc2c(-c3ccc(O)cc3)oc3cc(O)cc(O)c3c2=O)[C@H](O)[C@H](O)[C@H]1O` [AFZELIN] the IC50 ([1]; hacat) was “Not Active”.

For `C[C@@H]1O[C@@H](OC[C@H]2O[C@@H](Oc3c(-c4ccc(O)c(O)c4)oc4cc(O)cc(O)c4c3=O)[C@H](O)[C@@H](O)[C@@H]2O)[C@H](O)[C@H](O)[C@H]1O` [RUTIN], the IC50 ([1]; hacat) was “Not Active”.

Molecule `O=c1c(O[C@@H]2O[C@@H](CO)[C@H](O)[C@H]2O)c(-c2ccc(O)cc2)oc2cc(O)cc(O)c12` [JUGLANIN] has an IC50 (DU-145) of 2400 nM, an IC50 [2] of over 100000 nM and an IC50 [1, 9] of 2000 nM. For the same molecule, the IC50 (PANC-1 [3]) was 1800 nM.

In the case of `CO[C@@H]1[C@@H](O)[C@H](C)O[C@@H](Oc2c(-c3ccc(O)c(O)c3)oc3cc(O)cc(O)c3c2=O)[C@@H]1O`, the IC50 (DU-145) is reported as 800 nM, the inhibition (PANC-1 [4]) is reported as “Active” and the inhibition (PANC-1 [5]) is reported as “Active”. The IC50 [2] was over 100000 nM, the IC50 [1, 9] was 500 nM and the inhibition (PANC-1 [6]) was “Dose-dependent effect”. The inhibition (PANC-1 [7]) was “Dose-dependent effect”, the IC50 (PANC-1 [3]) was 700 nM and the inhibition (PANC-1 [8]) was “Active”.

`CO[C@@H]1[C@@H](O)[C@H](C)O[C@@H](OC[C@@]2(O)CO[C@@H](Oc3c(-c4ccc(O)c(O)c4)oc4cc(O)cc(O)c4c3=O)[C@@H]2O)[C@@H]1O` showed an IC50 (DU-145) of 22000 nM, an IC50 [2] of over 100000 nM and an IC50 [1, 9] of 19100 nM. The IC50 (PANC-1 [3]) was 20000 nM.
